Results as given in ChEMBL document CHEMBL4354791, “Different solid forms for optimizing route of administration of the herpes drug Pritelivir” (Medchemcomm, 2019).
In brackets after ≈: the same amount, converted by molar mass.

Tests used:
Format in all cases: physicochemical
[1] = Saturated solubility of compound in crodamol-GTC
[2] = Saturated solubility of compound in ethanol
[3] = Saturated solubility of compound in dimethyl isosorbide
[4] = Saturated solubility of compound in buffer at pH 3.5
How it was run: (§1)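 Saturated solubility in the named medium (water or buffer at the stated pH), reported in mg ml−1. Levels below the detection limit are reported as BLOQ.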

[5] = Saturated solubility of compound in buffer at pH 7; how it was run: as §1
[6] = Solubility of compound at pH 7.4; settings: buffer
[7] = Saturated solubility of compound in water; how it was run: as §1
[8] = Saturated solubility of compound in phenoxy ethanol
[9] = Saturated solubility of compound in isopropyl myristate
[10] = Saturated solubility of compound in benzyl alcohol
[11] = Saturated solubility of compound in isopropanol
[12] = Saturated solubility of compound in buffer at pH 5.5; how it was run: as §1
[13] = Saturated solubility of compound in glycerin
[14] = Saturated solubility of compound in propylene glycol
[15] = Saturated solubility of compound in transcutol p
[16] = Saturated solubility of compound in oleyl-alcohol
[17] = Saturated solubility of compound in buffer at pH 4.5; how it was run: as §1

Row | solubility thermodynamic [1] [µg/mL] | solubility thermodynamic [2] [µg/mL] | solubility [3] [µg/mL] | solubility [4] [µg/mL] | solubility thermodynamic [5] [µg/mL] | solubility [6] [µg/mL] | solubility ([7]; buffer, BLD = below limit of detection) | solubility thermodynamic [8] [µg/mL] | solubility thermodynamic [9] [µg/mL] | solubility [10] [µg/mL] | solubility thermodynamic [11] [µg/mL] | solubility thermodynamic [12] [µg/mL] | solubility thermodynamic [13] [µg/mL] | solubility thermodynamic [14] [µg/mL] | solubility thermodynamic [15] [µg/mL] | solubility thermodynamic [16] [µg/mL] | solubility [17] [µg/mL] | solubility ([3]; BLD = below limit of detection) | solubility ([7]; water, read-out: solubility) [µg/mL] | SMILES
1 | 200 (≈ 497 µM) | 300 (≈ 745 µM) | 82300 (≈ 204000 µM) | 100 (≈ 248 µM) | 100 (≈ 248 µM) | 11.5 (≈ 28.6 µM) | Bld | 2200 (≈ 5470 µM) | 100 (≈ 248 µM) | 2200 (≈ 5470 µM) | 400 (≈ 994 µM) | 100 (≈ 248 µM) | 500 (≈ 1240 µM) | 28400 (≈ 70600 µM) | 44800 (≈ 111000 µM) | 100 (≈ 248 µM) | 100 (≈ 248 µM) | – | – | Cc1nc(N(C)C(=O)Cc2ccc(-c3ccccn3)cc2)sc1S(N)(=O)=O [PRITELIVIR]
2 | – | 700 | – | 1300 | – | – | – | 10700 | – | 2000 | – | 200 | 13100 | 4700 | 1300 | – | 400 | Bld | 1200 | CS(=O)(=O)O.Cc1nc(N(C)C(=O)Cc2ccc(-c3ccccn3)cc2)sc1S(N)(=O)=O [PRITELIVIR MESYLATE]
